Laboratory results reported in ChEMBL document CHEMBL4118273, “Design, Synthesis, and Biological Evaluation of Pyrimido[4,5- d]pyrimidine-2,4(1 H,3 H)-diones as Potent and Selective Epidermal Growth Factor Receptor (EGFR) Inhibitors against L858R/T790M Resistance Mutation” (J Med Chem, 2018).

Experiments:
NCI-H1975 = assay: Antiproliferative activity against human NCI-H1975 cells harboring EGFR L858R/T790M double mutant after 72 hrs by SRB assay; format: functional, cell-based; details: NCI-H1975, 72 h
In short: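 Cell growth inhibition measured by sulforhodamine B colorimetric assay in H1975 (EGFR L858R/T790M) and A431 (overexpressed wild-type EGFR) cells; IC50 values are means ± SD of at least three independent determinations. Selectivity is taken as the A431:H1975 IC50 ratio.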

[1] = Half life in mouse liver microsomes at 0.1 uM after 60 mins in presence of NADPH by LC-MS/MS analysis; format: ADME, microsome
In short: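 Human or mouse liver microsomes (0.33 mg/mL protein) in 0.1 M Tris/HCl pH 7.4 with 5 mM MgCl2, 1 mM NADPH, 0.01% DMSO and 0.005% BSA; test compound at 0.1 µM final, 37 °C for 60 min. Aliquots at 0, 7, 17, 30 and 60 min quenched by methanol precipitation, centrifuged and analysed by LC-MS/MS.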

Cytochrome P450 1A2 = target: T1, Cytochrome P450 1A2 (Homo sapiens, UniProt P05177); assay: Inhibition of human CYP1A2 (unknown origin); format: ADME
T1 sequence (P05177 whole entry): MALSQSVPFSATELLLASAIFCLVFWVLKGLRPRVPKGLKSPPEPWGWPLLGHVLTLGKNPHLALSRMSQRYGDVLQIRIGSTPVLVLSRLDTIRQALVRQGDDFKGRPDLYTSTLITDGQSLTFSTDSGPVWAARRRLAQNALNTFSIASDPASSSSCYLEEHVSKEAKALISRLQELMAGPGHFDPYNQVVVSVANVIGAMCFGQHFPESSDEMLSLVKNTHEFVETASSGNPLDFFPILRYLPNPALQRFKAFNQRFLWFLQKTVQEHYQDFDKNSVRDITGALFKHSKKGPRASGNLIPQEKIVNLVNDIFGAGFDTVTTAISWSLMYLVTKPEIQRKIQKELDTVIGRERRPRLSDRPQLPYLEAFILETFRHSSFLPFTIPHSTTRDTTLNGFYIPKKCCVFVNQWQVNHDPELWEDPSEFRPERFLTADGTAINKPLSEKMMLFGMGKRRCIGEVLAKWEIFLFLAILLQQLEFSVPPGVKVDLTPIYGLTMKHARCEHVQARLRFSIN

[2] = Tmax in ICR mouse at 1 mg/kg, iv by LC-MS/MS analysis; format: ADME, organism-based; details: in vivo
[3] = AUC (0 to t) in ICR mouse at 1 mg/kg, iv by LC-MS/MS analysis; format: ADME, organism-based; details: in vivo
[4] = AUC (0 to infinity) in ICR mouse at 10 mg/kg, po by LC-MS/MS analysis; format: ADME, organism-based; set-up: dose 10 mg/kg, route oral, time infinity; details: in vivo
Mus musculus [5] = assay: Toxicity in Balb/c mouse xenografted with human A431 cells assessed as body weight loss at 50 mg/kg/day, po once daily for 14 days measured every 2 to 3 days during compound dosing; format: organism-based; details: in vivo
In short: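 A431 or H1975 cells were grown in RPMI-1640 with 10% FBS, and about 2 × 10^6 cells were implanted subcutaneously in the right flank of 4–6-week-old BALB/c mice. At 200–400 mm³, mice were randomized to vehicle or treated groups (n = 6). Dosing was oral, once daily, for 14 days. Body weights were recorded every 2–3 days.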

Mus musculus [6] = assay: Toxicity in Balb/c mouse xenografted with human NCI-H1975 cells assessed as mortality at 50 mg/kg/day, po once daily for 14 days measured every 2 to 3 days during compound dosing; format: organism-based; details: in vivo

C=CC(=O)Nc1cccc(-n2c(=O)n(C(C)C)c(=O)c3cnc(Nc4ccc(N5CCN(C)CC5)cc4OC)nc32)c1
IC50 (NCI-H1975): 44 nM
half-life at 0.1 µM [1]: 46.1 min
IC50 (Cytochrome P450 1A2): > 50000 nM
Tmax [2]: 6 min
AUC(0-t) [3]: 181 ng·h/mL
AUC(0-inf) [4]: 658 ng·h/mL
Activity (Mus musculus [5]): Non-Toxic
Activity (Mus musculus [6]): Non-Toxic
